GALR2 blocker – blocks the human galanin receptor 2; O43603; GALR2-expressing cells, antagonist mode; inhibition, % at 4 µM; actives 0.39% (n = 140,000); in the data active = inhibition above about 27%;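 note: cells stimulated with galanin 1-16 at roughly its EC80; 0% = agonist challenge control and 100% = basal control without agonist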
S1P2 antag – S1P2 (human) receptor antagonism. O95136. cell-based S1P2 antagonist assay, inhibition at 5 uM. inhibition, % at 5 µM. actives 0.21% (n = 97,000); in the data active = inhibition above about 45%;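 note: CRE beta-lactamase reporter cells expressing human S1P2 stimulated with S1P; 0% = agonist at EC80 alone and 100% = agonist plus reference antagonist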
GALR2 agonist – GALR2 (human) receptor agonism; activation, % (test concentration not listed); O43603; actives 0.48% (n = 140,000); GALR2-expressing cells, agonist activation read-out; in the data active = activation above about 5%, passing the limit was not always enough;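 note: 0% = vehicle buffer wells and 100% = reference agonist at full effect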
EphB4 antag – EphB4-ephrin-B2 interaction antagonism | P54760 | EphB4 LBD / TNYL-RAW-Alexa532 peptide, fluorescence polarization | inhibition, % at 7 µM | actives 0.15% (n = 97,000);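 active = inhibition above the screen-wide mean inhibition plus 3 SD, cut at about 15% in these data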;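 note: 0% = DMSO wells and 100% = excess unlabeled TNYL-RAW peptide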
Target sequence (P54760 whole entry, looked up, the tested form may be a part): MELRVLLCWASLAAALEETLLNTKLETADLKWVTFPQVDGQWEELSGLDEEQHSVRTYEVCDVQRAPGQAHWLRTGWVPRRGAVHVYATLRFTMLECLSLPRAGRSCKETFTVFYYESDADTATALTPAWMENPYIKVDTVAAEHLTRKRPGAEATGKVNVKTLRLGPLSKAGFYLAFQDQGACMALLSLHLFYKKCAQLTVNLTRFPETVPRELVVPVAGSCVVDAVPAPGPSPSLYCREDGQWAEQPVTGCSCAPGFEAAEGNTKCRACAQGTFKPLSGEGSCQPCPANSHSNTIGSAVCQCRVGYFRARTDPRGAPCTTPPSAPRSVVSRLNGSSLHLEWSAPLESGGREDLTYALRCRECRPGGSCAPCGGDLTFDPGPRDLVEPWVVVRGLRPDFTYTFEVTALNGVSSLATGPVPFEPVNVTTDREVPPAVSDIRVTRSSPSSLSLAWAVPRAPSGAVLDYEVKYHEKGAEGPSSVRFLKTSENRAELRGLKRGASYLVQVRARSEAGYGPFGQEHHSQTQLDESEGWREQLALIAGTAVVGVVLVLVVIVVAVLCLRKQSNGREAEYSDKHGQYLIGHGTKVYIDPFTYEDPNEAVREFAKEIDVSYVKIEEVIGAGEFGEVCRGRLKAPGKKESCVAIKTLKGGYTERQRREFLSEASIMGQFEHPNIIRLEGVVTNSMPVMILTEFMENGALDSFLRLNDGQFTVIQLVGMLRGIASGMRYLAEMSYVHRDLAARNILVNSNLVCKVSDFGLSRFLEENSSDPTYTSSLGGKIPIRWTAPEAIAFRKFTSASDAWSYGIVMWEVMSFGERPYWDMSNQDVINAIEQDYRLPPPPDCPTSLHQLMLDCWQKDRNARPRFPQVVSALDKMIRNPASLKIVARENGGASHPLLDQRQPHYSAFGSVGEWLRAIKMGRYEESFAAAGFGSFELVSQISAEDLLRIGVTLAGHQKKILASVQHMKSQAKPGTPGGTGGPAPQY
Rev-RRE block – inhibitors of HIV-1 Rev-RRE RNA interaction; P05866; Rev peptide-RRE RNA binding, FRET; inhibition, % at 8 µM; AID 704; actives 0.79% (n = 97,000);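 active = inhibition above the screen-wide mean plus 3 SD, cut at about 35% in these data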;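 note: 0% = median DMSO wells and 100% = median Neomycin B control wells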
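Material: labelled RRE RNA duplex and labelled Rev peptide / Buffer or medium: HEPES pH 7.5 salt buffer with EDTA / Compound dosing: single point, 8 µM final nominal compound concentration / Benchmarks: DMSO low control, neomycin B high control / Timing: 5 min preincubation and 15 min binding, 25 °C / Technique: FRET fluorescence readout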
S1P2 agonist – activates the human S1P2 receptor; O95136; S1P2-expressing cell line, agonist reporter read-out; activation, % at 4.5 µM; actives 0.46% (n = 97,000); in the data active = activation above about 16%;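 note: 0% = vehicle low control and 100% = maximal reference agonist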
An asterisk follows results filed as active; . = no result shown; [ ] = another dose, or the depositor's remark. Hits are enriched below; roughly 1.7% of the tested compounds scored in any of these assays.

SMILES	GALR2 blocker	S1P2 antag	GALR2 agonist	EphB4 antag	Rev-RRE block	S1P2 agonist
CCOC(=O)N1CCN(c2cc(NCCC(=O)O)c3c4c(onc24)-c2ccccc2C3=O)CC1	6	.	0	.	.	.
CC(C)OCCCNC(=O)c1c(N)n(/N=C/c2cccs2)c2nc3ccccc3nc12	-18	-28	3	-2	-4	18*
CCOC(=O)Cn1c(=O)oc2cc(S(=O)(=O)N3CCc4ccccc43)ccc21	1	-7	-5	0	10	-7
O=C1SC(c2ccccc2)=N/C1=C/c1ccco1	-18	23	-1	2	5	59*
CCOC(=O)C1CCN(C(=S)Nc2cc(OC)c(OC)cc2C(=O)OC)CC1	-4	-1	-1	5	5	-2
CCn1cc(/C=N\NC(=O)c2ccc(F)cc2)cn1	-2	.	-1	.	.	.
N#CC1=C(N)SC(N)=C(C#N)C1c1ccnc2ccccc12	-5	1	-1	1	60*	-3
O=C(c1cccc(OC(F)F)c1)N1CCN(c2ncccn2)CC1	3	14	-1	-2	2	-7
CNC(=O)CC1C(=O)N(C)C(=S)N1NC(=O)c1ccc(Cl)cc1 (stereo not drawn)	10	10	-3	3	4	-8
CCCN1C(=O)/C(=C\C=C2/C=CN(CC)c3ccccc32)SC1=S	4	.	-2	.	.	.
O=c1c(-c2nc3ccccc3s2)cccn1Cc1ccccc1	-12	-56	31*	-2	4	63*
Cc1ccc(CNc2ccc3c(c2)OCO3)cc1	-16	5	-3	1	75*	-7
c1ccc(N2N=C(c3cccs3)CC2c2ccco2)cc1 (stereo not drawn)	0	-49	57*	3	3	47*
COc1cc(C2NC(=S)NC(O)(C(F)(F)F)C2C(=O)c2cccs2)cc(OC)c1O (stereo not drawn)	10	.	1	.	.	.
COC(=O)c1ccc(O)c(Sc2cc(C(=O)OC)ccc2O)c1	6	-7	-3	1	2	-8
Cc1ccc(S(=O)(=O)CCC(=O)N2CCc3ccccc32)cc1	-7	-8	-1	-2	5	42*
O=c1[nH]c(C(Cl)Cl)nc2sc3c(c12)CCN(Cc1ccccc1)C3	4	.	-1	.	.	.
CCN(CC)c1ccc(C=C2C(=O)OC3(CCCC3)OC2=O)cc1	-4	.	-1	.	.	.
Cc1cccn2c(=O)c3cc(C#N)c(=NC(=O)c4ccncc4)n(CCCOC(C)C)c3nc12	-13	-13	2	11	22	18*
COc1ccc(C(=O)C(CO)Oc2ccccc2OC)cc1OC (stereo not drawn)	-7	13	-2	3	4	19*
O=C(CSc1ccc(Cl)cc1)Nc1cccc(-c2nc3ccccc3[nH]2)c1	1	.	6.2*	.	.	.
[O-][N+]1=c2ccc(Nc3ccccc3)cc2=NC12CCCCC2	12	48*	-3	2	-4	-11
CCc1cc2c(CN3CCN(C)CC3)cc(=O)oc2cc1O	4	19	2	3	6	2
COc1ccc(Nc2nnc(SCc3cc(=O)n4ccsc4n3)s2)cc1	4	0	-5	-5	42*	-5
COc1ccc(C(=O)N(Cc2nc(-c3ccc(C)cc3)no2)C2CCCCC2)cc1OC	-4	12	-2	-6	5	-5
SMILES	GALR2 blocker	S1P2 antag	GALR2 agonist	EphB4 antag	Rev-RRE block	S1P2 agonist
COc1ccccc1Nc1nc(-c2cccs2)cs1	17	21	-2	2	3	-4
O=C1OCCN1C(=O)[C@H]1[C@H](c2ccc(F)cc2)C(c2ccc(F)cc2)=NN1c1ccc(Br)cc1	-2	.	6.7*	.	.	.
Cc1cccn2c(=O)c(/C=C(\C#N)S(=O)(=O)c3ccccc3)c(N3CCC(C(N)=O)CC3)nc12	-2	0	-1	-1	19	-2
CCNc1ccc(Br)cc(C(=O)/C=C/c2c(Cl)cccc2Cl)c1=O	4	38	-3	1	89*[fluorescence artefact?]	-6
O=C(CCN1C(=O)COc2ccccc21)NCCCN1CCc2ccccc2C1	-12	-44	-2	-9	4	1
O=C(NCCc1ccc(Cl)cc1)C1CCC(CNc2c(N3CCCCC3)c(=O)c2=O)CC1 (stereo not drawn)	8	.	-1	.	.	.
CCOc1ccc(S(=O)(=O)N(CC(=O)N/N=C/c2ccc(-c3ccc([N+](=O)[O-])cc3)o2)c2ccccc2)cc1	3	61*	-1	1	26	-17
CC1CCc2cccc3c2N1c1cc(C#N)c(C#N)cc1O3 (stereo not drawn)	6	0	-2	-7	40*	-6
CC(C)C(=O)c1cn(CC(=O)NCC2CCCO2)c2ccccc12 (stereo not drawn)	-10	22	-1	7	7	-8
CN1CCN(S(=O)(=O)c2ccc(Sc3nnc(-c4cccs4)n3-c3ccccc3)nc2)CC1	-4	5	0	3	1	-6
O=C(NCc1cc(Br)cc(Br)c1OC(=O)c1ccccc1[N+](=O)[O-])c1ccccc1	4	.	-1	.	.	.
C[C@H](NC(=O)Cn1cncn1)c1ccccc1	1	20	-4	-1	5	-3
CCOC(=O)N1CCN(C(=O)CCCn2nc(C)c3sc4ccccc4c3c2=O)CC1	0	5	-1	-13	4	-6
COc1ccc(C(=O)N/N=C2/SCC(=O)N2Cc2ccc3c(c2)OCO3)cc1OC	-6	2	-2	16*	3	-2
Nc1c(C(=O)Nc2ccc(Br)cc2)sc2nc(-c3ccco3)ccc12	19	37	2	-6	46*	-9
Cc1ccc(C2C(C#N)=C(N)Oc3c2sc2ccccc32)o1 (stereo not drawn)	9	11	-3	-11	94*[fluorescence artefact?]	-3
CS(=O)(=O)c1nc(-c2cccs2)cc(C(F)(F)F)n1	38*	29	2	-4	9	-1
COc1ccccc1CCn1c(N)c(C#N)c2nc3ccccc3nc21	-20	-31	2	-4	14	16*
CCCCOc1[nH]c2nc(-c3ccco3)n(Cc3ccco3)c(=N)c2c1C#N	-3	19	1	2	55*	-6
COc1ccc(/C=N/NC(=O)c2nc(-c3ccccc3)cc(-c3ccccc3)n2)cc1	-7	54*	-4	-3	-1	-17
Cn1c(=O)oc2cc(S(=O)(=O)N3CCN(C(=O)c4ccco4)CC3)ccc21	-4	16	-2	-2	41*	-3
COc1ccc(/C=N/NC(=O)c2nc(-c3ccccc3)cc(-c3ccccc3)n2)cc1O	3	.	0	.	.	.
CCOC(=O)c1cc2c(=O)n3ccccc3nc2n(CC2CCCO2)c1=NC(C)=O (stereo not drawn)	-20	-46	24*	2	7	26*
O=S(=O)(CCc1nc2ccccc2o1)c1ccc2ccccc2c1	12	17	-4	3	-1	-6
O=c1c2ccccc2nc(-c2ccccc2)n1Cc1ccco1	-9	-4	-1	2	1	33*
